Data set [1] can be described thus: Inhibition of sensor loaded biotinylated-LAMP1 binding to Influenza A virus (A/Netherlands/178/1995(H3N2)) H3 hemagglutinin expressed in Influenza virus WU95 in presence of NA inhibitor oseltamivir carboxylate by biolayer interferometric analysis. The essentials:
(§1)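 OctetRed BLI: streptavidin sensors were saturated with biotinylated LAMP1 in PBS pH 7.4. They were dipped into WU95 (8 HAU, 2.5 × 10^8 particles per well) preincubated 4 h at room temperature with compound and 10 µM (end concentration) oseltamivir carboxylate. Initial binding rate was compared with a no-compound control.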

The subject of data set [2] is Influenza A virus (A/Netherlands/178/1995(H3N2)). Nature of the data set: Potency index, ratio of compound 7 IC50 to test compound IC50 for inhibition of sensor loaded biotinylated-LAMP1 binding to Influenza A virus (A/Netherlands/178/1995(H3N2)) H3 hemagglutinin expressed in Influenza virus WU95.
The test system is the same in data set [3]. Nature of the data set: Inhibition of sensor loaded biotinylated-LAMP1 binding to Influenza A virus (A/Netherlands/178/1995(H3N2)) H3 hemagglutinin expressed in Influenza virus WU95 at 3 uM in presence of NA inhibitor oseltamivir carboxylate by biolayer interferometric analysis. The essentials: as §1
For orientation: Biolayer interferometry detects binding as a change in optical thickness at a sensor tip.

Data set [4] has as its system Influenza A virus (A/Bilthoven/1761/1976(H3N2)). Nature of the data set: Inhibition of sensor loaded biotinylated-LAMP1 binding to Influenza A virus (A/Bilthoven/1761/1976(H3N2)) H3 hemagglutinin expressed in Influenza virus VI75 at 3 uM by biolayer interferometric analysis. Put shortly: (§2)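 BLI with streptavidin sensors loaded to saturation with biotinylated LAMP1 (PBS, pH 7.4). VI75 virus was preincubated 4 h at room temperature with 3 µM compound, without or with 10 µM oseltamivir carboxylate. Initial virus binding rate was compared with a compound-free control.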

The test system is the same in data set [5]. Nature of the data set: Inhibition of sensor loaded biotinylated-LAMP1 binding to Influenza A virus (A/Bilthoven/1761/1976(H3N2)) H3 hemagglutinin expressed in Influenza virus VI75 at 3 uM in presence of NA inhibitor oseltamivir carboxylate by biolayer interferometric analysis. Put shortly: as §2
Data set [6] can be described thus: Inhibition of Influenza A virus (A/Netherlands/178/1995(H3N2)) H3 hemagglutinin expressed in Influenza virus WU95 assessed as reduction in human erythrocytes hemagglutination preincubated for 4 hrs followed by erythrocytes addition and measured after 2 hrs. It is filed as cell-based. The essentials:
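Four hemagglutination units of virus were preincubated 4 h at room temperature with limiting compound dilutions in the presence of oseltamivir carboxylate. Then 0.5% (v/v) erythrocytes were added for 2 h at 4 °C. The lowest inhibiting concentration was recorded; two experiments were run in duplicate and means are reported.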

Data set [7] concerns Influenza A virus (A/Netherlands/178/1995(H3N2)). As to the kind of experiment: Potency index, ratio of compound 8 IC50 to test compound IC50 for Inhibition of Influenza A virus (A/Netherlands/178/1995(H3N2)) H3 hemagglutinin expressed in Influenza virus WU95 assessed as reduction in human erythrocytes hemagglutination. Type of data set: cell-based.
The subject of data set [8] is Influenza A virus. Nature of the data set: Antiviral activity against Influenza A virus WU95 expressing Influenza A virus (A/Netherlands/178/1995(H3N2)) H3 hemagglutinin infected in MDCK2 cells at 30 nM preincubated with virus for 4 hrs followed by cell infection and measured after 2 hrs by DAPI staining-based assay. It is filed as functional, organism-based. The essentials:
(§3)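 WU95 was preincubated 4 h at room temperature in Opti-mem with or without 15 µM compound, ±10 µM oseltamivir carboxylate. The mixture was diluted 500-fold onto confluent MDCK-II for 2 h, giving end concentrations of 30 nM compound, 20 nM OC and MOI 0.01. Cells were washed, kept overnight at 37 °C with 10 nM bafilomycin, then fixed and nucleoprotein-immunostained.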

For data set [9], the system named is Influenza A virus. As to the kind of experiment: Antiviral activity against Influenza A virus WU95 expressing Influenza A virus (A/Netherlands/178/1995(H3N2)) H3 hemagglutinin infected in MDCK2 cells at 30 nM preincubated with virus for 4 hrs followed by cell infection and measured after 2 hrs in presence of 20 nM NA inhibitor oseltamivir carboxylate by DAPI staining-based assay. It is filed as functional, organism-based. Put shortly: as §3

For data set [10], the system named is Influenza A virus. As to the kind of experiment: Antiviral activity against Influenza A virus WU95 expressing Influenza A virus (A/Netherlands/178/1995(H3N2)) H3 hemagglutinin infected in MDCK2 cells assessed as reduction in virus-induced cytopathogenicity preincubated with virus for 4 hrs followed by cell infection and measured after 3 days by DAPI staining-based assay. It is filed as functional, organism-based. Put shortly:
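WU95 virus was preincubated 4 h at room temperature in Opti-mem with varying compound concentrations. It was then inoculated onto confluent MDCK-II cells at MOI 0.005 and held 3 days with 1 µg/ml TPCK-trypsin to allow multiple rounds of infection. Cells were fixed and DAPI-stained, and monolayers inspected visually; absence of stained cells was taken as cell killing.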

The subject of data set [11] is Influenza A virus (A/duck/Hunan/795/2002(H5N1)). Nature of the data set: Inhibition of sensor loaded biotinylated-LAMP1 binding to Influenza A virus (A/duck/Hunan/795/2002 (H5N1)) […] expressed in Influenza virus H5N1 by biolayer interferometric analysis relative to control.
Data set [12] can be described thus: Inhibition of sensor loaded biotinylated-LAMP1 binding to Influenza A virus (A/Netherlands/602/2009(H1N1)) […] by biolayer interferometric analysis.
Data set [13] concerns Influenza A virus. Nature of the data set: Antiviral activity against Influenza A virus WU95 expressing Influenza A virus (A/Netherlands/178/1995(H3N2)) H3 hemagglutinin infected in MDCK2 cells preincubated with virus for 4 hrs followed by cell infection and measured at 7 hrs post-infection by DAPI staining-based assay. It is filed as functional, organism-based. Put shortly: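 Single-cycle infection: WU95 in Opti-mem was preincubated 4 h at room temperature with varying compound concentrations. Confluent MDCK-II cells were inoculated in triplicate at MOI 0.005 and fixed at 7 h post-infection in methanol (−20 °C, 5 min). Cells were immunostained for nucleoprotein (HB65, Alexa 488 secondary), counterstained with DAPI, and infected cells per well were counted.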

For data set [14], the system named is MDCK-II. As to the kind of experiment: Cytotoxicity against MDCK2 cells assessed as reduction in cell viability measured after 24 hrs by WST1 assay. It is filed as cell-based, Canis lupus familiaris. Conditions: dog. The essentials:
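MDCK-II cells were incubated 24 h in Opti-mem with compounds at different concentrations. Cell number and viability were then read by WST-1 assay.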
On the technique in general: Formazan colour is commonly taken as a measure of viable cells.

The record followed here is ChEMBL document CHEMBL4364287, “Enhanced Inhibition of Influenza A Virus Adhesion by Di- and Trivalent Hemagglutinin Inhibitors” (J Med Chem, 2019).

Calls of active or inactive are those of the source. The rule behind the calls is not given here.

Broadly, the IC50 is the concentration that inhibits the measured activity by half. In general, Ki refers to the equilibrium dissociation constant of an inhibitor or competing ligand from its target.

For `CC(=O)N[C@H]1[C@H](O[C@H]2[C@@H](O)[C@@H](CO)O[C@@H](O[C@H]3[C@H](O)[C@@H](O)[C@H](n4cc(-c5ccc(-c6cn(CCCC(=O)Nc7cccc(-c8cc(-c9cccc(NC(=O)CCCn%10cc(-c%11ccc(-c%12cn([C@@H]%13O[C@H](CO)[C@@H](O[C@@H]%14O[C@H](CO)[C@H](O)[C@H](O[C@@H]%15O[C@H](CO)[C@@H](O[C@@H]%16O[C@H](CO[C@]%17(C(=O)O)C[C@H](O)[C@@H](NC(C)=O)[C@H]([C@H](O)[C@H](O)CO)O%17)[C@H](O)[C@H](O)[C@H]%16O)[C@H](O)[C@H]%15NC(C)=O)[C@H]%14O)[C@H](O)[C@H]%13O)nn%12)cc%11)nn%10)c9)cc(-c9cccc(NC(=O)CCCn%10cc(-c%11ccc(-c%12cn([C@@H]%13O[C@H](CO)[C@@H](O[C@@H]%14O[C@H](CO)[C@H](O)[C@H](O[C@@H]%15O[C@H](CO)[C@@H](O[C@@H]%16O[C@H](CO[C@]%17(C(=O)O)C[C@H](O)[C@@H](NC(C)=O)[C@H]([C@H](O)[C@H](O)CO)O%17)[C@H](O)[C@H](O)[C@H]%16O)[C@H](O)[C@H]%15NC(C)=O)[C@H]%14O)[C@H](O)[C@H]%13O)nn%12)cc%11)nn%10)c9)c8)c7)nn6)cc5)nn4)O[C@@H]3CO)[C@@H]2O)O[C@H](CO)[C@@H](O[C@@H]2O[C@H](CO)[C@H](O)[C@H](O)[C@H]2O)[C@@H]1O`, the IC50 in data set [1] is 0.71 µM. Also, the Ratio IC50 in [2] is 428; in [7], 35. The inhibition entry in data set [3], in [4] and in [5] was “Active” in each case. Moreover, in [6], the Ki was 10.3 µM. Also, the result in data set [8] and in data set [9] was Active.
For `CC(=O)N[C@H]1[C@H](O[C@H]2[C@@H](O)[C@@H](CO)O[C@@H](O[C@H]3[C@H](O)[C@@H](O)[C@H](n4cc(-c5ccc(-c6cn(CCCC(=O)Nc7cccc(-c8cc(-c9cccc(NC(=O)CCCn%10cc(-c%11ccc(-c%12cn([C@@H]%13O[C@H](CO)[C@@H](O[C@@H]%14O[C@H](CO)[C@H](O)[C@H](O[C@@H]%15O[C@H](CO)[C@@H](O[C@@H]%16O[C@H](CO[C@]%17(C(=O)O)C[C@H](O)[C@@H](NC(C)=O)[C@H]([C@H](O)[C@H](O)CO)O%17)[C@H](O)[C@H](O)[C@H]%16O)[C@H](O)[C@H]%15NC(C)=O)[C@H]%14O)[C@H](O)[C@H]%13O)nn%12)cc%11)nn%10)c9)cc(-c9cccc(NC(=O)CCCn%10cc(-c%11ccc(-c%12cn([C@@H]%13O[C@H](CO)[C@@H](O[C@@H]%14O[C@H](CO)[C@H](O)[C@H](O[C@@H]%15O[C@H](CO)[C@@H](O[C@@H]%16O[C@H](CO[C@]%17(C(=O)O)C[C@H](O)[C@@H](NC(C)=O)[C@H]([C@H](O)[C@H](O)CO)O%17)[C@H](O)[C@H](O)[C@H]%16O)[C@H](O)[C@H]%15NC(C)=O)[C@H]%14O)[C@H](O)[C@H]%13O)nn%12)cc%11)nn%10)c9)c8)c7)nn6)cc5)nn4)O[C@@H]3CO)[C@@H]2O)O[C@H](CO)[C@@H](O[C@@H]2O[C@H](CO[C@]3(C(=O)O)C[C@H](O)[C@@H](NC(C)=O)[C@H]([C@H](O)[C@H](O)CO)O3)[C@H](O)[C@H](O)[C@H]2O)[C@@H]1O`, the outcome in [10] was Active. In addition, the IC50 is 0.71 µM in [1], 2.7 µM in data set [12] and 4.4 µM in [13]. The Ratio IC50 is 428 in data set [2] and 38 in [7]. For the same compound, the Imax in data set [11] amounted to 50%. Also, the inhibition entry in [3], in data set [4] and in data set [5] was “Active” each time. For the same compound, the inhibitory constant (Ki) in [6] turned out to be 9.4 µM. Also, the Activity result in [14] was “Non-Toxic”.
